Assay [1] concerns Atropa belladonna. Description: Activity at Atropa belladonna recombinant hycosamine 6beta-hydroxylase expressed in Escherichia coli assessed as hydroxylated product formation at 0.2 mM after 1 hr by ESI-MS analysis. An outline of the steps:
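Ni-NTA-purified His-tagged AbH6H, E. coli-expressed. Analogue at 0.2 mM final replaced (−)-hyoscyamine in 50 mM Tris/HCl pH 7.6 with 0.4 mM FeSO4, 4 mM sodium ascorbate, 1 mM 2-oxoglutaric acid and 2 mg/mL catalase at 34 °C. The reaction was quenched with saturated Na2CO3 (pH ~9.5) and extracted with EtOAc. Conversion to products was checked by ESI-MS.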

In assay [2] the test system is Atropa belladonna. Description: Inhibition of Atropa belladonna recombinant hycosamine 6beta-hydroxylase expressed in Escherichia coli using hyoscyamine as substrate assessed as inhibition of hydroxylated product formation at 0.1 mM after 1 hr by HPLC analysis. An outline of the steps: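 Purified AbH6H was assayed in 50 mM Tris/HCl pH 7.6 with 0.4 mM FeSO4, 4 mM ascorbate, 1 mM 2-oxoglutarate, 2 mg/mL catalase and 0.2 mM (−)-hyoscyamine, plus 0.1 mM analogue, at 34 °C. After Na2CO3 quench and EtOAc extraction, 6β-hydroxyhyoscyamine was quantified by C18 HPLC (UV 210 nm, water/H3PO4–MeOH gradient). Inhibition was scored as reduced product formation.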

In assay [3] the test system is Atropa belladonna. As to the kind of experiment: Activity at Atropa belladonna recombinant hycosamine 6beta-hydroxylase epoxidase activity expressed in Escherichia coli assessed as scopolamine formation at 0.2 mM after 1 hr by ESI-MS analysis. The method in brief: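 C-terminally His6-tagged A. belladonna H6H expressed in E. coli JM109 and Ni-NTA purified. Substrate (0.2 mM final) incubated at 34 °C in 50 mM Tris/HCl pH 7.6 with 0.4 mM FeSO4, 4 mM sodium ascorbate, 1 mM 2-oxoglutarate and 2 mg/mL catalase. Quenched with saturated Na2CO3 to pH ~9.5 and extracted with EtOAc. Products detected by ESI-MS.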

Calls of active or inactive are those of the source. No cut-off for these calls is given here.

Our source for the Activity and inhibition values is ChEMBL document CHEMBL2057189, “Functional characterization of recombinant hyoscyamine 6β-hydroxylase from Atropa belladonna” (Bioorg Med Chem, 2012).

`CN(C)c1ccc(CC(=O)O[C@H]2C[C@H]3CC[C@@H](C2)N3C)cc1`: in the assay on Atropa belladonna [1], the outcome was Active.

For `CN1CCC(OC(=O)Cc2ccccc2)CC1`, the inhibition entry in the assay with Atropa belladonna [2] is “inactive”. The result in the assay with Atropa belladonna [1] was inactive.

In the case of `CN1[C@@H]2C=C[C@H]1C[C@@H](OC(=O)[C@H](CO)c1ccccc1)C2`, the result with Atropa belladonna [1] and in the assay with Atropa belladonna [3] was Active.

In the case of `CN1C2CC[C@@H]1C[C@H](OC(=O)CCc1ccccc1)C2` (single isomer, unassigned), in the assay with Atropa belladonna [2], the inhibition result was “inactive”. For the same molecule, the outcome in the assay on Atropa belladonna [1] was inactive.

For `CN1C2CC[C@@H]1C[C@H](OC(=O)c1ccccc1)C2` (single isomer, unassigned), in the assay with Atropa belladonna [1], the result was Active.

In the case of `C[N+]1(C)C2C[C@H](OC(=O)[C@H](CO)c3ccccc3)C[C@@H]1[C@H]1OC21` (single isomer, unassigned), the inhibition in the assay on Atropa belladonna [2] is 7%. For the same molecule, the result with Atropa belladonna [1] was inactive.

As for `O=C(Cc1ccccc1)O[C@@H]1CC2CC[C@H](C1)O2` (single isomer, unassigned), in the assay on Atropa belladonna [2], the inhibition result is “inactive”. The result in the assay on Atropa belladonna [1] was inactive.

As a reminder, the inhibition is the change of the read-out against control, counted positive when it falls.
